Broadly, the GI50 is the concentration giving 50% growth inhibition. A low value points to more potent growth inhibition. Broadly, the TGI is the concentration giving total growth inhibition.

The values that follow come from ChEMBL document CHEMBL1127509, “Antitumor agents. 152. In vitro inhibitory activity of etoposide derivative NPF against human tumor cell lines and a study of its conformation by X-ray crystallography, molecular modeling, and NMR spectroscopy” (1994).

Experiment [1] deals with Tumor Cell line. Nature of the experiment: Tested for in vitro inhibitory activity against drug concentration causing 50% cell growth inhibition in 56 human tumor cell lines derived from Melanoma in test 6; log10 GI50. It counts as functional. In outline: (§1)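 NCI 56-line human tumour panel screen. Cells were seeded in 96-well plates on day 0, mostly at 20 000 cells/well, and preincubated 24 h without drug. Drug was then added at five 10-fold dilutions for a further 48 h. Cells were fixed in situ and stained with SRB, and bound dye was read spectrophotometrically. GI50, TGI (0% growth) and LC50 (−50% growth) were taken versus control. Values are mean-graph midpoints (log10) per test.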

In experiment [2] the test system is Tumor Cell line. Put plainly: Tested for in vitro inhibitory activity against drug concentration causing total cell growth inhibition in 56 human tumor cell lines derived from leukemia in test 9; log10 TGI50. It counts as functional. As to conditions: read-out: Log TGI (converted). Put shortly:
as §1

The subject of experiment [3] is Tumor Cell line. Nature of the experiment: Tested for in vitro inhibitory activity against drug concentration causing total cell growth inhibition in 56 human tumor cell lines derived from Non small cell lung cancer in test 2; log10 TGI50. It is filed as functional. The following applies: read-out: Log TGI (converted). In outline: as §1
For experiment [4], the system named is Tumor Cell line. Put plainly: Tested for in vitro inhibitory activity against drug concentration causing total cell growth inhibition in 56 human tumor cell lines derived from ovarian cancer in test 7; log10 TGI50. It counts as functional. The following applies: read-out: Log TGI (converted). In outline:
as §1

Experiment [5] deals with Tumor Cell line. Put plainly: Tested for in vitro inhibitory activity against drug concentration causing 50% cell death inhibition in 56 human tumor cell lines derived from small cell lung cancer in test 3; log10 LC50. It is filed as functional. The following applies: read-out: Log LC50 (the source's name) (converted). In outline: as §1
Experiment [6] deals with Tumor Cell line. Put plainly: Tested for in vitro inhibitory activity against drug concentration causing 50% cell death inhibition in 56 human tumor cell lines derived from leukemia in test 9; log10 LC50. It counts as functional. The following applies: read-out: Log LC50 (the source's name) (converted). Put shortly: as §1
The subject of experiment [7] is Tumor Cell line. Put plainly: Tested for in vitro inhibitory activity against drug concentration causing total cell growth inhibition in 56 human tumor cell lines derived from CNS cancer in test 5; log10 TGI50. It counts as functional. The following applies: read-out: Log TGI (converted). Put shortly:
as §1

Experiment [8] has as its system Tumor Cell line. Nature of the experiment: Tested for in vitro inhibitory activity against drug concentration causing 50% cell death inhibition in 56 human tumor cell lines derived from Renal cancer in test 8; log10 LC50. It is filed as functional. As to conditions: read-out: Log LC50 (the source's name) (converted). In outline: as §1
For experiment [9], the system named is Tumor Cell line. Nature of the experiment: Tested for in vitro inhibitory activity against drug concentration causing 50% cell death inhibition in 56 human tumor cell lines derived from Ovarian cancer in test 7; log10 LC50. It is filed as functional. The following applies: read-out: Log LC50 (the source's name) (converted). Put shortly: as §1
Experiment [10] relates to Tumor Cell line. Nature of the experiment: Tested for in vitro inhibitory activity against drug concentration causing 50% cell death inhibition in 56 human tumor cell lines derived from leukemia in test 1; log10 LC50. It is filed as functional. The following applies: read-out: Log LC50 (the source's name) (converted). Put shortly:
as §1

Experiment [11] deals with Tumor Cell line. Nature of the experiment: Tested for in vitro inhibitory activity against drug concentration causing total cell growth inhibition in 56 human tumor cell lines derived from Melanoma in test 6; log10 TGI50. It counts as functional. As to conditions: read-out: Log TGI (converted). In outline:
as §1

The subject of experiment [12] is Tumor Cell line. Nature of the experiment: Tested for in vitro inhibitory activity against drug concentration causing 50% cell growth inhibition in 56 human tumor cell lines derived from Ovarian cancer in test 7; log10 GI50. It counts as functional. In outline: as §1
Experiment [13] deals with Tumor Cell line. Put plainly: Tested for in vitro inhibitory activity against drug concentration causing 50% cell growth inhibition in 56 human tumor cell lines derived from leukemia in test 1; log10 GI50. It is filed as functional. In outline: as §1
Experiment [14] has as its system Tumor Cell line. Put plainly: Tested for in vitro inhibitory activity against drug concentration causing 50% cell death inhibition in 56 human tumor cell lines derived from CNS cancer in test 5; log10 LC50. The following applies: read-out: Log LC50 (the source's name) (converted). It is filed as functional. In outline:
as §1

The subject of experiment [15] is Tumor Cell line. Nature of the experiment: Tested for in vitro inhibitory activity against drug concentration causing 50% cell growth inhibition in 56 human tumor cell lines derived from colon cancer in test 4; log10 GI50. It is filed as functional. In outline: as §1
The subject of experiment [16] is Tumor Cell line. Nature of the experiment: Tested for in vitro inhibitory activity against drug concentration causing 50% cell growth inhibition in 56 human tumor cell lines derived from small-cell-lung cancer in test 3; log10 GI50. It counts as functional. In outline:
as §1

Experiment [17] concerns Tumor Cell line. Nature of the experiment: Tested for in vitro inhibitory activity against drug concentration causing 50% cell death inhibition in 56 human tumor cell lines derived from Non small cell lung cancer in test 2; log10 LC50. It counts as functional. The following applies: read-out: Log LC50 (the source's name) (converted). In outline: as §1
In experiment [18] the test system is Tumor Cell line. Put plainly: Tested for in vitro inhibitory activity against drug concentration causing 50% cell death inhibition in 56 human tumor cell lines derived from colon cancer in test 4; log10 LC50. It counts as functional. As to conditions: read-out: Log LC50 (the source's name) (converted). Put shortly: as §1
Experiment [19] deals with Tumor Cell line. Nature of the experiment: Tested for in vitro inhibitory activity against drug concentration causing total cell growth inhibition in 56 human tumor cell lines derived from colon cancer in test 4. The following applies: read-out: Log TGI (converted). It counts as functional. In outline: as §1
For experiment [20], the system named is Tumor Cell line. Put plainly: Tested for in vitro inhibitory activity against drug concentration causing 50% cell growth inhibition in 56 human tumor cell lines derived from leukemia in test 9; log10 GI50. It is filed as functional. In outline: as §1
The test system of experiment [21] is Tumor Cell line. Nature of the experiment: Tested for in vitro inhibitory activity against drug concentration causing total cell growth inhibition in 56 human tumor cell lines derived from leukemia in test 1; log10 TGI50. It is filed as functional. As to conditions: read-out: Log TGI (converted). In outline:
as §1

Experiment [22] relates to Tumor Cell line. Nature of the experiment: Tested for in vitro inhibitory activity against drug concentration causing 50% cell growth inhibition in 56 human tumor cell lines derived from renal cancer in test 8; log10 GI50. It is filed as functional. Put shortly: as §1
Experiment [23] deals with Tumor Cell line. Put plainly: Tested for in vitro inhibitory activity against drug concentration causing 50% cell death inhibition in 56 human tumor cell lines derived from Melanoma in test 6; log10 LC50. It counts as functional. The following applies: read-out: Log LC50 (the source's name) (converted). Put shortly:
as §1

The subject of experiment [24] is Tumor Cell line. Put plainly: Tested for in vitro inhibitory activity against drug concentration causing total cell growth inhibition in 56 human tumor cell lines derived from Renal cancer in test 8; log10 TGI50. The following applies: read-out: Log TGI (converted). It is filed as functional. Put shortly: as §1
The subject of experiment [25] is Tumor Cell line. Put plainly: Tested for in vitro inhibitory activity against drug concentration causing total cell growth inhibition in 56 human tumor cell lines derived from small-cell-lung cancer in test 3; log10 TGI50. It is filed as functional. As to conditions: read-out: Log TGI (converted). Put shortly: as §1
For experiment [26], the species on record is Homo sapiens. Nature of the experiment: Tested for in vitro inhibitory activity against drug concentration causing 50% cell growth inhibition in 56 human tumor cell lines derived from Non-small-cell lung cancer in test 2; log10 GI50. It counts as functional. In outline:
as §1

Experiment [27] deals with Tumor Cell line. Put plainly: Tested for in vitro inhibitory activity against drug concentration causing 50% cell growth inhibition in 56 human tumor cell lines derived from CNS cancer in test 5; log10 GI50. It counts as functional. Put shortly:
as §1

Experiment [28] concerns P388. Put plainly: Tested for in vitro inhibitory activity against drug concentration causing 50% cell growth inhibition in P388/ADR cell lines; log10 GI50. It counts as functional, Homo sapiens. The following applies: Mus musculus. Put shortly:
(§2)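 NCI screen: cells plated on day 0 (mostly 20 000 cells/well) and preincubated drug-free for 24 h. Drug then added at five 10-fold dilutions for 48 h. Cells were fixed in situ, stained with sulforhodamine B, and the solubilized bound dye read spectrophotometrically. GI50, the concentration giving 50% growth inhibition versus control, was taken from dose-response curves.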

Experiment [29] relates to Tumor Cell line. Nature of the experiment: Tested for in vitro inhibitory activity against drug concentration causing 50% cell growth inhibition in 56 human tumor cell lines derived from leukemia; log10 GI50. It is filed as functional. Put shortly:
as §2

Turning to `COc1cc([C@@H]2c3cc4c(cc3[C@@H](Nc3ccc(F)cc3)[C@H]3COC(=O)[C@H]23)OCO4)cc(OC)c1O`, the GI50 is 661 nM in [1]; 871 nM in experiment [12]; 1100 nM in experiment [13]; 708 nM in experiment [15]; 1410 nM in [16]; 813 nM in [20]. Besides, the GI50 in experiment [22] was 646 nM; in experiment [26] it was 813 nM; in experiment [27], 1350 nM. The concentration for total growth inhibition (TGI) is 8710 nM in experiment [2]; 12300 nM in experiment [3]; 12000 nM in experiment [4]; 11000 nM in [7]; 977 nM in experiment [11]; 1000 nM in experiment [19]. The TGI in experiment [21] was 9770 nM; in [24] it was 977 nM; in experiment [25] it was 9550 nM. In addition, the CC50 in experiment [5] is 61700 nM; in experiment [6], 61700 nM; in experiment [8], 1000 nM; in [9], 79400 nM; in experiment [10], 61700 nM; in experiment [14], 63100 nM. The CC50 in [17] is 66100 nM; in [18], 1000 nM; in [23], 1000 nM.

On to `COc1cc([C@@H]2c3cc4c(cc3[C@@H](O[C@@H]3O[C@@H]5CO[C@@H](C)O[C@H]5[C@H](O)[C@H]3O)[C@H]3COC(=O)[C@H]23)OCO4)cc(OC)c1O` [ETOPOSIDE], for which the GI50 was 63100 nM in experiment [28] and 83200 nM in experiment [29].
